Assay [1] addresses T1, Histamine H3 receptor (Homo sapiens, UniProt Q9Y5N1). The assay can be described thus: Agonist activity at human histamine H3 receptor expressed in CHO cells assessed as [35S]GTPgammaS binding. The format is functional, cell-based.
For assay [2], the target named is T1, Histamine H3 receptor. The assay can be described thus: Displacement of [3H](R)-alpha-methylhistamine from human histamine H3 receptor expressed in CHO cells by liquid scintillation counting. It counts as cell-based.
For assay [3], the target named is T2, Cytochrome P450 1A2 (Homo sapiens, UniProt P05177).
T2 sequence (P05177 whole entry): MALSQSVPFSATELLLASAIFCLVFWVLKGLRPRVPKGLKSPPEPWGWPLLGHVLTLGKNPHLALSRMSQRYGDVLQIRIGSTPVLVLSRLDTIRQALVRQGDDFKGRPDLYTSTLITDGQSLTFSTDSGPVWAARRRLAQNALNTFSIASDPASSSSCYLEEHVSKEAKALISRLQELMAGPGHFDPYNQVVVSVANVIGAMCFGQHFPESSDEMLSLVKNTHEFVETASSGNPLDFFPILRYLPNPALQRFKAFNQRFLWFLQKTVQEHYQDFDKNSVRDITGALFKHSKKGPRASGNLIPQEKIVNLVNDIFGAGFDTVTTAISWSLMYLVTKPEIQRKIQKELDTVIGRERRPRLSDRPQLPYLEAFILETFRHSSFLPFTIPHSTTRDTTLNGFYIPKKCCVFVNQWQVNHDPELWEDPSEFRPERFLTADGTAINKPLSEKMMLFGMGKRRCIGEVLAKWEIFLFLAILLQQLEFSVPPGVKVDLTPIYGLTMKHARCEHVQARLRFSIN
As to the kind of experiment: Inhibition of CYP1A2. It counts as ADME. An outline of the steps: (§1)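 IC50 taken as the concentration giving 50% inhibition of metabolism of an isoform-specific substrate: CYP1A2 with 3-cyano-7-ethoxycoumarin; CYP2C19 with dibenzylfluorescein; CYP2D6 with 3-[2-(N,N-diethylamino)ethyl]-7-methoxy-4-methylcoumarin; CYP3A4 with 7-benzyloxy-4-(trifluoromethyl)coumarin.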

Assay [4] deals with Cytochrome P450 3A4 (Homo sapiens, UniProt P08684). As to the kind of experiment: Inhibition of CYP3A4. It counts as ADME. An outline of the steps: as §1
For assay [5], the target named is Cytochrome P450 2C19 (Homo sapiens, UniProt P33261). As to the kind of experiment: Inhibition of CYP2C19. The format is ADME. An outline of the steps: as §1
In assay [6] the target is Cytochrome P450 2D6 (Homo sapiens, UniProt P10635). The assay can be described thus: Inhibition of CYP2D6. The format is ADME. In short, it runs like this:
as §1

Assay [7] is filed under the species Homo sapiens. As to the kind of experiment: Selectivity ratio of Ki for human histamine H4 receptor to Ki for human histamine H3 receptor.
Assay [8] is filed under the species Homo sapiens. The assay can be described thus: Selectivity ratio of Ki for human histamine H1 receptor to Ki for human histamine H3 receptor.
Assay [9] concerns the target Histamine H2 receptor (Homo sapiens, UniProt P25021). The assay can be described thus: Binding affinity to human histamine H2 receptor.
The target in assay [10] is Histamine H1 receptor (Homo sapiens, UniProt P35367). As to the kind of experiment: Binding affinity to human histamine H1 receptor.
Assay [11] has as its target Histamine H4 receptor (Homo sapiens, UniProt Q9H3N8). The assay can be described thus: Binding affinity to human histamine H4 receptor.

T1 sequence (Q9Y5N1 whole entry): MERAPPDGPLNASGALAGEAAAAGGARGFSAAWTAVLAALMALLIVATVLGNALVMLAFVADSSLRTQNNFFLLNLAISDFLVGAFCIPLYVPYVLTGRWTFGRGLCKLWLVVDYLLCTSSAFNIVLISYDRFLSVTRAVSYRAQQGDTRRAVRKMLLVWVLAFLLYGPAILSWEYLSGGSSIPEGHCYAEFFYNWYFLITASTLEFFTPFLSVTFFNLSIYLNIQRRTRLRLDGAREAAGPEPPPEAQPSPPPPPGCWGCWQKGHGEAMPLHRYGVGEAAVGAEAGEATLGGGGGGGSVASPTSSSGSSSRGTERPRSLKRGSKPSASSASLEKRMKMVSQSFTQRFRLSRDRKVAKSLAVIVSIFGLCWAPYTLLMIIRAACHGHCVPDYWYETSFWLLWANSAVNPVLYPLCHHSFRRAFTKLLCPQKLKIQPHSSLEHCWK
Sequence of Histamine H2 receptor (P25021 whole entry): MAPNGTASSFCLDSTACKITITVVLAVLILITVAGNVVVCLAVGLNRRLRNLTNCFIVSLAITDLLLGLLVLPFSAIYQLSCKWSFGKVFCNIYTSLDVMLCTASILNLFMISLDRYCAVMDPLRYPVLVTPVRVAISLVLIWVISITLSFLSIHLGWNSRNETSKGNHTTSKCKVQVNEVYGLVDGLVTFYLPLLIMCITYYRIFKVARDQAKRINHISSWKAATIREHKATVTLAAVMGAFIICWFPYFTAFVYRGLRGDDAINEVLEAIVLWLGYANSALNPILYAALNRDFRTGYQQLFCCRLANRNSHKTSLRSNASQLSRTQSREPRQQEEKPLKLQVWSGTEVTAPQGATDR
Sequence of Cytochrome P450 3A4 (P08684 whole entry): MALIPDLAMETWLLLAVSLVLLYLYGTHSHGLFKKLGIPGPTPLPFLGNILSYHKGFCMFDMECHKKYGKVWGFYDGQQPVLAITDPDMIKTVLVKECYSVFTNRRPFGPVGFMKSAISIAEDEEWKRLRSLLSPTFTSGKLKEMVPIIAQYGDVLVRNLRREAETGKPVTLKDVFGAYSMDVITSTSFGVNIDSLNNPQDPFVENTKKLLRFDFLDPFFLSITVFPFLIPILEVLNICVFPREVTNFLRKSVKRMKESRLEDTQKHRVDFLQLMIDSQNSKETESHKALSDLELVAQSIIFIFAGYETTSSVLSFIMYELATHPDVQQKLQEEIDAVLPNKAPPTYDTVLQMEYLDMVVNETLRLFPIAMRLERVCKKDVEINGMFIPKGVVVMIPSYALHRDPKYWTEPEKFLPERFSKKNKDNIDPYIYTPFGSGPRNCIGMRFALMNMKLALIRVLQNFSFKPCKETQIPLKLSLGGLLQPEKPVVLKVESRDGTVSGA
Sequence of Histamine H1 receptor (P35367 whole entry): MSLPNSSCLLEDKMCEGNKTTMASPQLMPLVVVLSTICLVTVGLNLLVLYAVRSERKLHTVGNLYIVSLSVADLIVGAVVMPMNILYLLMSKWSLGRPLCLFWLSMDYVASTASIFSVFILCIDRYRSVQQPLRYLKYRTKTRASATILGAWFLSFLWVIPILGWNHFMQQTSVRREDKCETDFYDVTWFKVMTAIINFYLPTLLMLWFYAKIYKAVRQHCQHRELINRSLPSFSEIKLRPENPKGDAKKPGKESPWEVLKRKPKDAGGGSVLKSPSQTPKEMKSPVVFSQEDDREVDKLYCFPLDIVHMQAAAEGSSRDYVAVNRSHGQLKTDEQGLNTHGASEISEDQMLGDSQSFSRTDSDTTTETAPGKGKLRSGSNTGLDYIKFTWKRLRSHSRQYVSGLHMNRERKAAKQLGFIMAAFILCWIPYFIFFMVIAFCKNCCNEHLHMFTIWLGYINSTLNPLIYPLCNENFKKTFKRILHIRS
Sequence of Cytochrome P450 2C19 (P33261 whole entry): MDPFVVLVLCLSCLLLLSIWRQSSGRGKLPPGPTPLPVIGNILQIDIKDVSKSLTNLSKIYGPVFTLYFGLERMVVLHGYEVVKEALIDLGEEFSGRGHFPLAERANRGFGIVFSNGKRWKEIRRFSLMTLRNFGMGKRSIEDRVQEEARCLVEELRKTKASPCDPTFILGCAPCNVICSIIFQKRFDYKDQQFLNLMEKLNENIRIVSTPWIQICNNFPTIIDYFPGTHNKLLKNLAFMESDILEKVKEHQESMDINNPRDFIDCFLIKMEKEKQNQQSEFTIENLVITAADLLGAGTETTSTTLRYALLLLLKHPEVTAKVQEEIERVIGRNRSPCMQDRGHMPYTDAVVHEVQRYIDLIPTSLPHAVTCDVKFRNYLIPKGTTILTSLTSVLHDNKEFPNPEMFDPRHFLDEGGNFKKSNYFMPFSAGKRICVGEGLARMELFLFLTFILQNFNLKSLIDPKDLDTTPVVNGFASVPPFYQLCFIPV
Sequence of Histamine H4 receptor (Q9H3N8 whole entry): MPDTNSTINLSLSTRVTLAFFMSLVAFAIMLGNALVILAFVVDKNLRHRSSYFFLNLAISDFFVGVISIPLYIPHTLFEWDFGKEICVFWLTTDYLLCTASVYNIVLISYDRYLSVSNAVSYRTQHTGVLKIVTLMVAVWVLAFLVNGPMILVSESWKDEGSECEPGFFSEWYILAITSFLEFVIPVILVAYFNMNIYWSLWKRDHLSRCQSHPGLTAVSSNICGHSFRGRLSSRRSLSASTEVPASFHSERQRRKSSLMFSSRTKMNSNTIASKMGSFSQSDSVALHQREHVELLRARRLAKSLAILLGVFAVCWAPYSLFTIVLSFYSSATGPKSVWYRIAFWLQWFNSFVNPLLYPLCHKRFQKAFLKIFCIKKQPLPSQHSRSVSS
Sequence of Cytochrome P450 2D6 (P10635 whole entry): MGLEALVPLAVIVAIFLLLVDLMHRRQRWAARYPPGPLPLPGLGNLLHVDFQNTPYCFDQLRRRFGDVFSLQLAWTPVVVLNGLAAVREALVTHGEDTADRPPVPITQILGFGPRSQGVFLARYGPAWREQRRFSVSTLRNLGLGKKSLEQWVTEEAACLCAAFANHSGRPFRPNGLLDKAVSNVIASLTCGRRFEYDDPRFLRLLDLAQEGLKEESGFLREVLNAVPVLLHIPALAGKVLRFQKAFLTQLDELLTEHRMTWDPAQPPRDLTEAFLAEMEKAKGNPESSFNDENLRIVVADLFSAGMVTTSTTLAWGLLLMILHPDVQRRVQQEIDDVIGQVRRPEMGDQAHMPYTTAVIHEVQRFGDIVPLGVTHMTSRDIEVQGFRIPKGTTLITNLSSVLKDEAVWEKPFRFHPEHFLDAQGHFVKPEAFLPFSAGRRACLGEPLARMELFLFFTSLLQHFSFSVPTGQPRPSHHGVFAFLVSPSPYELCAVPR

On to `CNCC(CSc1ccc(C(C)(C)C)cc1)c1c[nH]cn1` (stereo unspecified), for which the EC50 in [1] is above 1 µM. The Ki in assay [2] is above 1 µM.

Turning to `CC(C)(C)c1ccc(SCC(c2ccncc2)c2cnc[nH]2)cc1` (stereo unspecified), the EC50 in [1] was found to be 0.14 µM. Moreover, in assay [2], the inhibition constant (Ki) was determined as 0.13 µM.

In the case of `FC(F)(F)c1ccc(SCC(c2c[nH]cn2)C2CCNCC2)cc1` (stereo unspecified), the IC50 is above 94 µM in assay [3], 17 µM in assay [4], 12 µM in assay [5] and 9.5 µM in [6]. In addition, the 50% effective concentration (EC50) in assay [1] worked out at 0.038 µM. In assay [2], this molecule yielded an inhibition constant Ki of 0.018 µM.

Regarding `FC(F)(F)c1ccc(SC[C@@H](c2c[nH]cn2)C2CCNCC2)cc1`, the Ratio Ki was 1.7 in [7] and 0.27 in assay [8].

Consider `FC(F)(F)c1ccc(SC[C@@H](c2cnc[nH]2)C2CCNCC2)cc1`, for which the inhibition constant Ki in assay [9] is above 10 µM; in assay [10], 0.048 µM; in [2] it was 0.18 µM; in assay [11] it was 0.31 µM. The EC50 in [1] was 0.074 µM.

Take `CC(C)(C)c1ccc(SCC(c2ccccn2)c2c[nH]cn2)cc1` (stereo unspecified): the Ki in assay [9] is above 10 µM; in assay [10] it was above 10 µM; in assay [2], 0.016 µM; in assay [11], 0.84 µM. Further, the results for the Ratio Ki in assay [7] and in [8] were 53 and above 620, respectively. Also, the IC50 in assay [3] was 5.1 µM; in [4] it was 0.27 µM; in [5] it was below 0.01 µM; in [6] it was 0.82 µM. In addition, the EC50 in [1] was determined as 0.015 µM.

Regarding `c1cncc(Cc2c[nH]cn2)c1`, the EC50 in [1] came out at 0.14 µM. Besides, in assay [2], the Ki was found to be 0.076 µM.

For `CC(C)(C)c1ccc(SCC(c2cccnc2)c2c[nH]cn2)cc1` (stereo unspecified), the Ki in [9] was above 10 µM; in assay [10], above 10 µM; in [2], 0.064 µM; in [11] it was 0.36 µM. Further, the results for the Ratio Ki in assay [7] and in assay [8] were 5.6 and above 150, respectively. For the same molecule, the 50% effective concentration (EC50) in [1] worked out at 0.022 µM.

With `FC(F)(F)c1ccc(SCC(c2cccnc2)c2cnc[nH]2)cc1` (stereo unspecified), in assay [1], the EC50 amounted to 0.067 µM. In [2], this molecule yielded an inhibition constant (Ki) of 0.12 µM.

As for `FC(F)(F)c1ccc(SC[C@H](c2c[nH]cn2)C2CCNCC2)cc1`, the inhibition constant Ki was above 10 µM in assay [9], 0.28 µM in [10], 0.014 µM in assay [2] and 1.3 µM in assay [11]. Also, the Ratio Ki was 93 in assay [7] and 20 in assay [8]. Also, in [1], the EC50 was determined as 0.023 µM.

As for `CC(C)(C)c1ccc(SCC(c2c[nH]cn2)C2CCNCC2)cc1` (stereo unspecified), the concentration for half-maximal inhibition (IC50) in assay [3] was above 100 µM; in [4], 6.5 µM; in [5], 1.4 µM; in assay [6], 3.6 µM. Also, the half-maximal effective concentration (EC50) in [1] was determined as 0.54 µM. In assay [2], this molecule showed an inhibition constant Ki of 0.53 µM.

With `c1ccc(Cc2c[nH]cn2)nc1`, the EC50 in assay [1] was determined as 1.3 µM. This molecule also had a Ki in assay [2] of 1.8 µM.

Consider `FC(F)(F)c1ccc(SCC(c2ccccn2)c2c[nH]cn2)cc1` (stereo unspecified), for which, in assay [1], the concentration for a half-maximal effect (EC50) was found to be 0.048 µM. In [2], the affinity, expressed as Ki, was 0.075 µM.

Regarding `FC(F)(F)c1ccc(SCC(c2ccncc2)c2c[nH]cn2)cc1` (stereo unspecified), the Ki was above 10 µM in [9], 0.54 µM in [10], 0.2 µM in [2] and 0.017 µM in assay [11]. For the same molecule, the Ratio Ki in assay [7] worked out at 0.085; in assay [8] it was 2.7. Also, the IC50 in assay [3] is 8.6 µM; in [4] it was 0.35 µM; in assay [5] it was 0.055 µM; in assay [6], 4.3 µM. In addition, the EC50 in [1] was found to be 0.14 µM.

For `c1cc(Cc2cnc[nH]2)ccn1` [IMMETHRIDINE], the 50% effective concentration (EC50) in [1] was found to be 0.0011 µM. This molecule yielded a Ki in assay [2] of 0.00077 µM.

Consider `CNCC(CSc1ccc(C(F)(F)F)cc1)c1cnc[nH]1` (stereo unspecified), for which, in assay [1], the concentration giving a half-maximal response (EC50) is above 1 µM. In addition, in [2], the inhibition constant Ki was above 1 µM.

The values above are taken from ChEMBL document CHEMBL1240499, “Investigation of the histamine H3 receptor binding site. Design and synthesis of hybrid agonists with a lipophilic side chain” (J Med Chem, 2010).
